The record followed here is ChEMBL document CHEMBL3272280, “Prostaglandin isosteres. 1. (8-Aza-, 8,10-diaza-, and 8-aza-11-thia)-9-oxoprostanoic acids and their derivatives” (J Med Chem, 1977).

Data set [1] is described as follows: Retardation factor, Rf of the compound. In kind it is physicochemical. The gist of the method:
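Thin-layer chromatography on SiO2 plates; eluent A, CHCl3-CH3OH-HOAc (98:1:1), other eluents as designated.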

Data set [2] is filed under the species Mus musculus. Put plainly: Binding affinity to prostaglandin receptor in Charles River CD-1 mouse ovary assessed as increase in cAMP accumulation using [8-14C]adenine at 25 ug/ml after 30 mins relative to control. The data set is classed as tissue-based. The settings on record: Female gonad. The essentials:
(§1)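 Virgin female mice over 70 days old; three ovaries per tube (15-25 mg), denuded of fat, preincubated 60 min at 37 °C in aerated Krebs-Ringer phosphate buffer pH 7.2 with 1 μCi [8-14C]adenine to label ATP. Then 0.2 mL 0.05 M theophylline in 0.15 M NaCl plus compound in 0.1 mL Me2SO added; 30 min, 37 °C. TCA stop, homogenization, [14C]-cAMP isolated including paper chromatography.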
Background: cAMP levels reflect the balance of adenylyl cyclase and phosphodiesterase activity.

The species named for data set [3] is Mus musculus. Put plainly: Binding affinity to prostaglandin receptor in Charles River CD-1 mouse ovary assessed as increase in cAMP accumulation using [8-14C]adenine at 100 ug/ml after 30 mins relative to control. The data set is classed as tissue-based. The settings on record: Female gonad. The essentials:
as §1

The species entered for data set [4] is Rattus norvegicus. Put plainly: Displacement of [3H-PGE1] from Sprague-Dawley rat kidney prostaglandin receptor after 60 mins by scintillation counting analysis. The essentials: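 Kidney plasma membrane binding fraction from male rats (120-150 g); 125 μg of it incubated with 0.4 ng [3H]-PGE1 and test compound, 60 min, 37 °C. Diluted with 0.01 M Tris HCl-saline pH 7.5, bound label collected by filtration, rinsed, counted by liquid scintillation. Duplicate runs at each of three concentrations.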
(In general: Loss of bound radioactivity is the signal in a displacement assay; it reports binding, not function.)

Data set [5] is filed under the species Mus musculus. The experiment in a line: Binding affinity to prostaglandin receptor in Charles River CD-1 mouse ovary assessed as increase in cAMP accumulation using [8-14C]adenine at 1 ug/ml after 30 mins relative to control. In kind it is tissue-based. The settings on record: Female gonad. The gist of the method: as §1
For data set [6], the species on record is Mus musculus. Put plainly: Binding affinity to prostaglandin receptor in Charles River CD-1 mouse ovary assessed as increase in cAMP accumulation using [8-14C]adenine at 10 ug/ml after 30 mins relative to control. In kind it is tissue-based. The settings on record: Female gonad. The gist of the method: as §1
For data set [7], the species on record is Mus musculus. The experiment in a line: Binding affinity to prostaglandin receptor in Charles River CD-1 mouse ovary assessed as increase in cAMP accumulation using [8-14C]adenine at 50 ug/ml after 30 mins relative to control. The settings on record: Female gonad. In kind it is tissue-based. The gist of the method: as §1
The species entered for data set [8] is Mus musculus. The experiment in a line: Binding affinity to prostaglandin receptor in Charles River CD-1 mouse ovary assessed as increase in cAMP accumulation using [8-14C]adenine at 200 ug/ml after 30 mins relative to control. The data set is classed as tissue-based. The settings on record: Female gonad. The essentials:
as §1

For data set [9], the species on record is Mus musculus. Put plainly: Binding affinity to prostaglandin receptor in Charles River CD-1 mouse ovary assessed as increase in cAMP accumulation using [8-14C]adenine at 0.1 ug/ml after 30 mins relative to control. In kind it is tissue-based. The settings on record: Female gonad. The gist of the method:
as §1

For data set [10], the species on record is Mus musculus. The experiment in a line: Binding affinity to prostaglandin receptor in Charles River CD-1 mouse ovary assessed as increase in cAMP accumulation using [8-14C]adenine at 0.01 ug/ml after 30 mins relative to control. In kind it is tissue-based. The settings on record: Female gonad. The essentials:
as §1

For data set [11], the species on record is Mus musculus. Put plainly: Binding affinity to prostaglandin receptor in Charles River CD-1 mouse ovary assessed as increase in cAMP accumulation using [8-14C]adenine at 0.05 ug/ml after 30 mins relative to control. In kind it is tissue-based. The settings on record: Female gonad. The essentials:
as §1

Data set [12] in a line: Dissociation constant, pKa of the compound. The data set is classed as physicochemical.

The structures appear in SMILES notation.

Turning to `CCCCCCCCc1c[nH]c(=O)n1CCCCCCC(=O)O`, the Rf in [1] stood at 0.84. Further, the figures for the fold change (FC) in data set [2] and in [3] were 5 and 9, respectively. For the same molecule, the Activity in [4] was determined as 19.6 µgequiv.
`CCCCCC(O)CCCC(CCCCCCC(=O)O)C(C)=O` (configuration not stated): the fold change (FC) in data set [5] stood at 2; in [2] it was 14; in data set [3], 23; in data set [6], 11; in data set [7], 16; in data set [8], 16. In addition, the Activity in data set [4] is 833 ngequiv.
For the molecule `CCCCCC(O)CCCC(CCCCCCC(=O)O)S(C)(=O)=O` (configuration not stated), the fold change (FC) in data set [5] was 14; in [2], 27; in data set [3], 38; in [9], 2; in data set [6] it was 24.
Take `CCCCC[C@H](O)/C=C/[C@H]1[C@H](O)CC(=O)[C@@H]1CCCCCCC(=O)O`: the fold change (FC) stood at 54 in data set [5]; 62 in data set [2]; 62 in data set [3]; 8 in data set [10]; 25 in [11]; 29 in data set [9]. The fold change (FC) in [6] stood at 60. In [4], this molecule had an Activity of 1 ngequiv.
On to `CCCCC[C@H](O)CC[C@H]1CCC(=O)[C@@H]1CCCCCCC(=O)O`, for which the fold change (FC) in [5] was determined as 10; in data set [2] it was 26; in [6], 25; in [7], 19.
In turn, `CCCCCC(O)CCC1CCC(=O)N1CCCCCCC(=O)O` (mixture of isomers) gave a Rf in [1] of 0.15. In addition, the pKa (usually the pH at which an ionisable group is half protonated) in data set [12] amounted to 5.25. The fold change (FC) in [5] was 0.9; in data set [2], 8; in data set [3], 18. The molecule further registered an Activity in [4] of 4.6 µgequiv.
Molecule `CCCCCC(O)CCC1SCC(=O)N1CCCCCCC(=O)O` (mixture of isomers) gave a Rf in data set [1] of 0.12. For the same molecule, the fold change (FC) came to 1.4 in [5], 8 in [2] and 25 in data set [3]. The molecule also showed an Activity in [4] of 0.39 µgequiv.
Regarding `CCCCCC(O)CCC1N(CCCCCCC(=O)O)C(=O)CS1(=O)=O` (mixture of isomers), the Rf in data set [1] was 0.24. Further, the fold change (FC) in [5] was 5; in data set [2] it was 27; in [3], 37; in data set [6], 23. Also, the Activity in data set [4] was determined as 0.06 µgequiv.
In [1], `O=C(O)CCCCCCN1C(=O)CS(=O)(=O)C1CCC(O)COc1ccc(F)cc1` (mixture of isomers) registered a Rf of 0.13. Moreover, the fold change (FC) in data set [2] was 2; in [3], 7.
With `CCCCCCCCC1CCC(=O)N1CCCCCCC(=O)O` (racemic), in data set [1], the Rf worked out at 0.25. The fold change (FC) in data set [5] worked out at 0.7; in data set [2], 8; in data set [3] it was 13. This molecule returned an Activity in [4] of 8.3 µgequiv.
With `CCCCCCCCC1C(=O)NC(=O)N1CCCCCCC(=O)O` (racemic), the Rf in [1] was 0.2. Also, the fold change (FC) in data set [2] amounted to 3; in data set [3], 6. In [4], this molecule returned an Activity of 5 µgequiv.
